ChEMBL document CHEMBL1136049, “Synthesis of syn- and anti-1-amino-3-[18F]fluoromethyl-cyclobutane-1-carboxylic acid (FMACBC), potential PET ligands for tumor detection” (J Med Chem, 2002)

Experiments:
Rattus norvegicus [1] = species: Rattus norvegicus; experiment: Radioactivity distribution in bone of normal fischer rat after injection of anti-[18F]FMACBC after 5 min.; type: ADME, organism-based, Bone element; details: in vivo
How it was run: (§1)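 Male Fischer 344 rats (200–250 g), normal, fed ad libitum, given ~85 μCi of 18F tracer in 0.3 mL sterile water IV through a tail vein catheter. Anesthesia was ketamine:xylazine IM. Groups of four were killed at 5, 30, 60 and 120 min. Tissues were weighed and gamma-counted against dose standards, decay-corrected, and expressed as mean % injected dose per gram.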

Rattus norvegicus [2] = species: Rattus norvegicus; experiment: Radioactivity distribution in kidney of tumor-bearing fischer rat after injection of anti-[18F]FMACBC after 120 min; type: ADME, organism-based; details: in vivo, 2 h
How it was run: (§2)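 Male Fischer 344 rats carrying intracranial rat 9L gliosarcoma, made by stereotaxic injection of 4 × 10^4 cells 17–19 days before. Awake restrained rats received ~35 μCi of 18F tracer in 0.3 mL sterile water IV by tail vein and were killed at 5, 60 or 120 min, n = 3–5. Tissues were weighed, gamma-counted, decay-corrected and expressed as % injected dose per gram.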

Rattus norvegicus [3] = species: Rattus norvegicus; experiment: Radioactivity distribution in muscle of normal fischer rat after injection of syn-[18F]-FMACBC after 120 min.; type: ADME, organism-based, Muscle tissue; details: in vivo, 2 h
How it was run: (§3)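 Normal male Fischer 344 rats (200–250 g) were anesthetised with ketamine:xylazine i.m. and given about 85 μCi tracer in 0.3 mL sterile water via a tail vein catheter. Groups of four were killed at 5, 30, 60 and 120 min. Selected tissues were weighed and gamma counted with dose standards, decay-corrected, and expressed as mean %ID/g.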

Rattus norvegicus [4] = species: Rattus norvegicus; experiment: Radioactivity distribution in testis of tumor-bearing fischer rat after injection of syn-[18F]-FMACBC after 5 min; type: ADME, organism-based; details: in vivo
How it was run: (§4)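 Male Fischer 344 rats with intracranial 9L gliosarcoma (4 × 10^4 cells stereotaxically implanted; used 17–19 days after implantation). About 35 μCi tracer in 0.3 mL sterile water was given by tail vein to awake, restrained rats. Rats were killed at 5, 60 or 120 min. Tissues, tumor and contralateral brain were weighed and gamma counted, decay-corrected, and expressed as %ID/g; n = 3–5 per time point.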

Rattus norvegicus [5] = species: Rattus norvegicus; experiment: Radioactivity distribution in kidney of normal fischer rat after injection of syn-[18F]-FMACBC after 60 min.; type: ADME, organism-based; details: in vivo, 1 h; how it was run: as §1
Rattus norvegicus [6] = species: Rattus norvegicus; experiment: Radioactivity distribution in lung of tumor-bearing fischer rat after injection of anti-[18F]FMACBC after 60 min; type: ADME, organism-based; details: in vivo, 1 h; how it was run: as §4
Rattus norvegicus [7] = species: Rattus norvegicus; experiment: Radioactivity distribution in liver of normal fischer rat after injection of syn-[18F]-FMACBC after 5 min.; type: ADME, organism-based; details: in vivo; how it was run: as §1
Rattus norvegicus [8] = species: Rattus norvegicus; experiment: Radioactivity distribution in kidney of normal fischer rat after injection of anti-[18F]FMACBC after 30 min.; type: ADME, organism-based; details: in vivo, 0.5 h; how it was run: as §1
Rattus norvegicus [9] = species: Rattus norvegicus; experiment: Radioactivity distribution in muscle of normal fischer rat after injection of syn-[18F]-FMACBC after 30 min.; type: ADME, organism-based, Muscle tissue; details: in vivo, 0.5 h; how it was run: as §3
Rattus norvegicus [10] = species: Rattus norvegicus; experiment: Radioactivity distribution in pancreas of normal fischer rat after injection of syn-[18F]-FMACBC after 60 min.; type: ADME, organism-based; details: in vivo, 1 h; how it was run: as §3
Rattus norvegicus [11] = species: Rattus norvegicus; experiment: Radioactivity distribution in brain of normal fischer rat after injection of anti-[18F]FMACBC after 60 min.; type: ADME, organism-based; details: in vivo, 1 h; how it was run: as §1
Rattus norvegicus [12] = species: Rattus norvegicus; experiment: Radioactivity distribution in blood of tumor-bearing fischer rat after injection of anti-[18F]FMACBC after 5 min; type: ADME, organism-based; details: in vivo; how it was run: as §2
Rattus norvegicus [13] = species: Rattus norvegicus; experiment: Radioactivity distribution in spleen of normal fischer rat after injection of anti-[18F]FMACBC after 5 min.; type: ADME, organism-based; details: in vivo; how it was run: as §3
Rattus norvegicus [14] = species: Rattus norvegicus; experiment: Radioactivity distribution in blood of normal fischer rat after injection of anti-[18F]FMACBC after 30 min.; type: ADME, organism-based; details: in vivo, 0.5 h; how it was run: as §1
Rattus norvegicus [15] = species: Rattus norvegicus; experiment: Radioactivity distribution in muscle of tumor-bearing fischer rat after injection of syn-[18F]-FMACBC after 60 min; type: ADME, organism-based, Muscle tissue; details: in vivo, 1 h; how it was run: as §4
Rattus norvegicus [16] = species: Rattus norvegicus; experiment: Radioactivity distribution in liver of tumor-bearing fischer rat after injection of syn-[18F]-FMACBC after 120 min; type: ADME, organism-based; details: in vivo, 2 h; how it was run: as §4
Rattus norvegicus [17] = species: Rattus norvegicus; experiment: Radioactivity distribution in kidney of tumor-bearing fischer rat after injection of syn-[18F]-FMACBC after 60 min; type: ADME, organism-based; details: in vivo, 1 h; how it was run: as §2
Rattus norvegicus [18] = species: Rattus norvegicus; experiment: Radioactivity distribution in liver of normal fischer rat after injection of syn-[18F]-FMACBC after 30 min.; type: ADME, organism-based; details: in vivo, 0.5 h; how it was run: as §1

N[C@]1(C(=O)O)C[C@@H](CF)C1
ID/g (Rattus norvegicus [1]): 0.52%
ID/g (Rattus norvegicus [2]): 0.79%
ID/g (Rattus norvegicus [3]): 0.6%
ID/g (Rattus norvegicus [4]): 0.19%
ID/g (Rattus norvegicus [5]): 0.45%
ID/g (Rattus norvegicus [6]): 0.38%
ID/g (Rattus norvegicus [7]): 0.66%
ID/g (Rattus norvegicus [8]): 0.67%
ID/g (Rattus norvegicus [9]): 0.58%
ID/g (Rattus norvegicus [10]): 3.13%
ID/g (Rattus norvegicus [11]): 0.25%
ID/g (Rattus norvegicus [12]): 0.51%
ID/g (Rattus norvegicus [13]): 1.03%
ID/g (Rattus norvegicus [14]): 0.39%
ID/g (Rattus norvegicus [15]): 0.54%
ID/g (Rattus norvegicus [16]): 0.25%
ID/g (Rattus norvegicus [17]): 0.42%
ID/g (Rattus norvegicus [18]): 0.37%
